Activity calls are given as the source filed them. The calls are words filed in the database; no cut-off is given here.

The text below walks through data of ChEMBL document CHEMBL4814013, “Scaffold repurposing of fendiline: Identification of potent KRAS plasma membrane localization inhibitors” (Eur J Med Chem, 2021).

The nature of assay [1]: Inhibition of ASM in dog MDCK cells co-expressing recombinant full length mGFP-tagged KRAS G12V mutant and mCherry-CAAX assessed as reduction in plasma membrane localization of KRAS mutant incubated for 48 hrs by confocal microscopic analysis. Type of assay: cell membranes, Canis lupus familiaris. In a few lines:
(§1)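 MDCK cells stably co-expressing mGFP-KRAS G12V or mGFP-LactC2 with mCherry-CAAX (HRAS 179–189 C181S/C184S) grown on coverslips in DMEM/10% FBS. Treated 48 h with 0.1% DMSO or graded drug, fixed in 4% paraformaldehyde, then quantitative confocal imaging. Mislocalization scored as the Manders fraction of mCherry-CAAX co-localizing with the GFP probe. IC50 and Emax from three independent experiments.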

For assay [2], the system named is MDCK. As to the kind of experiment: Inhibition of ASM in dog MDCK cells co-expressing recombinant full length mGFP-tagged KRAS G12V mutant and mCherry-CAAX assessed as reduction in plasma membrane localization of KRAS mutant incubated for 48 hrs by confocal microscopic analysis relative to control. Type of assay: cell membranes. The note with it: Canis lupus familiaris. In a few lines:
as §1

Assay [3] deals with MDCK. As to the kind of experiment: Cytotoxicity against dog MDCK cells at 30 uM. It counts as functional, cell-based. The note with it: Canis lupus familiaris.

Consider `C[C@H](c1cccc(Cl)c1)N(CC=C(c1ccccc1)c1ccccc1)CCN1CCN(C)CC1`, for which the IC50 in assay [1] worked out at 11.2 µM. In addition, in the assay on MDCK [2], the Emax came to 0.77. In the assay with MDCK [3], the outcome was Active.
Turning to `COc1ccc([C@@H](C)N(CC=C(c2ccccc2)c2ccccc2)C(=O)CN2CCN(C)CC2)cc1`, the IC50 in assay [1] turned out to be 7.1 µM. Further, the Emax in the assay with MDCK [2] was determined as 0.51. Moreover, in the assay on MDCK [3], the outcome was Active.
`COc1ccc([C@@H](C)N(CC=C(c2ccccc2)c2ccccc2)CCF)cc1`: in assay [1], the concentration for half-maximal inhibition (IC50) amounted to 10.1 µM. For the same compound, the Emax in the assay on MDCK [2] was 0.52. In addition, the result in the assay on MDCK [3] was inactive.
On to `COc1ccc([C@@H](C)N(CC=C(c2ccccc2)c2ccccc2)CCO)cc1`, for which the IC50 in assay [1] came out at 0.2 µM. For the same compound, in the assay with MDCK [2], the Emax is 0.72. Also, the outcome in the assay with MDCK [3] was inactive.

In general, IC50 refers to the concentration that gives 50% inhibition.
